Experimental findings from ChEMBL document CHEMBL1811918, “Sesquiterpene and norsesquiterpene derivatives from Sanicula lamelligera and their biological evaluation” (J Nat Prod, 2011) are described below.

The nature of data set [1]: Cytotoxicity against human C8166 cells after 3 days by MTT assay. The class given is cell-based. Summed up: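 C8166 cells were seeded in triplicate with or without a concentration series and held at 37 C for 3 days, with compound-free wells as negative control. Viable cells were quantified by MTT absorbance at 595/630 nm. CC50, the 50% reduction in viable cells, was taken from the dose–response curve.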

For the next data set, the system named is HL-60. In words: Cytostatic activity against human HL60 cells after […] by MTT assay. The class given is functional, cell-based. Summed up: (§1)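 MTT viability in human tumor lines exposed to a concentration series for 48 h. Adherent cells were allowed to attach for 12 h before dosing. Suspension cells were seeded immediately before dosing at (1–2) × 10^5 cells/mL. DMSO wells served as negative control and DDP (cisplatin) as positive control. IC50 was calculated from viability.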

The subject of another data set is A549. In words: Cytostatic activity against human A549 cells after […] by MTT assay. The class given is functional, cell-based. Summed up: as §1
In general terms: Tetrazolium dyes change colour on reduction, which living cells bring about.

In another data set the test system is SW480. In words: Cytostatic activity against human SW480 cells after […] by MTT assay. The class given is functional, cell-based. Summed up: as §1
Data set [2] deals with Human immunodeficiency virus 1. In words: Antiviral activity against Human immunodeficiency virus 1 3B infected in human C8166 cells assessed as numbers of syncytia after 3 days by syncytium counting. The conditions noted are these: C8166, 72 h.
The test system of another data set is RAW264.7. In words: Antiinflammatory against mouse RAW264.7 cells assessed as inhibition of LPS-induced nitric oxide production. In kind it is functional, cell-based. In short, it runs like this:
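Nitric oxide production was measured in LPS-stimulated RAW 264.7 macrophages, with DMSO wells as negative control and MG-132 as positive control. IC50 was derived.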

The test system of the next data set is SMMC-7721. Nature of the data set: Cytostatic activity against human SMMC7721 cells after […] by MTT assay. In kind it is functional, cell-based. In short, it runs like this: as §1
In the next data set the test system is MCF7. In words: Cytostatic activity against human MCF7 cells after […] by MTT assay. The class given is functional, cell-based. In short, it runs like this: as §1
Data set [3] is described as follows: Therapeutic index, ratio of CC50 for human C8166 cells to EC50 for Human immunodeficiency virus 1 3B infected in human C8166 cells. The conditions noted are these: read-out: Ratio CC50/EC50. In kind it is cell-based. Summed up: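 Ratio of CC50 (MTT viability of uninfected C8166 cells, 3 days, 37 C) to EC50 (syncytium counts in HIV-1 IIIB-infected C8166 cells, 3 days, 37 C).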

Data set [4] has as its system Human immunodeficiency virus 1. In words: Antiviral activity against Human immunodeficiency virus 1 3B infected in human C8166 cells assessed as numbers of syncytia after 3 days by MTT assay. The class given is functional, organism-based. The conditions noted are these: C8166, 72 h. Summed up: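 Compounds at various concentrations were added to C8166 cells (8 × 10^5/mL) infected with HIV-1 IIIB and incubated at 37 C for 3 days. The cytopathic effect was scored by counting syncytia, with AZT as positive control. EC50 came from the percentage of syncytial cells relative to the infected untreated control.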

Structures are written as SMILES. Residues, ends and D or L forms follow the SMILES beside them. *: point of attachment. Cbz = O=C(OCc1ccccc1)* A value given as a limit tells only on which side of the number the result lay.

With `CC(C)C1=C[C@@H]2[C@H](CC[C@@]2(C)O)[C@@](C)(O)CC1` [GUAIANEDIOL], the half-maximal cytotoxic concentration (CC50) – broadly, the concentration at which the toxic effect on the cells reaches its halfway point – at 72 h in data set [1] was > 420 µM. In addition, the IC50 in the data set with HL-60, in the data set on A549, in the data set on SW480, in the data set with RAW264.7, in the data set with SMMC-7721 and in the data set with MCF7 was > 64.4 µM throughout. Also, in data set [2], the EC50 – broadly, the concentration needed to bring the measured effect to its halfway point – is > 420 µM.
In data set [1], `CC(C)[C@H]1CC[C@@]2(C)[C@@H]1[C@@H]1O[C@]1(CO)CC[C@@H]2O` [SANICULAMOID B] registered a CC50 at 72 h of 358 µM. Also, the IC50 in the data set on HL-60, in the data set with A549, in the data set on SW480, in the data set with RAW264.7, in the data set with SMMC-7721 and in the data set with MCF7 was > 64.4 µM each time. For the same compound, the selectivity ratio in data set [3] amounted to 2.9. In data set [2], the EC50 was determined as 126 µM.
For `C=C1CC[C@@H](O)[C@]2(C)CC[C@H](CC(C)(C)O)[C@@H]12`, the CC50 at 72 h in [1] was > 420 µM. Also, the IC50 with HL-60, with A549, in the data set on SW480, with RAW264.7, in the data set with SMMC-7721 and with MCF7 was > 64.4 µM in each case. Moreover, the EC50 in data set [2] is > 420 µM.
For `CC(C)C[C@@H](C=O)NC(=O)[C@H](CC(C)C)NC(=O)[C@H](CC(C)C)NC(=O)OCc1ccccc1` [MG-132] (Cbz-Leu-Leu-Leu-aldehyde), the IC50 (as a rule, the concentration that gives 50% inhibition) with RAW264.7 was found to be 0.439 µM.
Consider `C=C1CC[C@H](O)[C@@]2(C)CC[C@@H]([C@@H](O)C(C)C)[C@H]12`, for which the CC50 at 72 h in data set [1] came to 398 µM. The IC50 in the data set with HL-60, in the data set with A549, in the data set with SW480, in the data set with RAW264.7, with SMMC-7721 and in the data set on MCF7 was > 64.4 µM throughout. In [3], the selectivity ratio is 2.4. In addition, in data set [2], the EC50 was found to be 167 µM.
Regarding `C=C1CC[C@H]2[C@@H]([C@@H]3[C@@H]1CC[C@@]3(C)O)C2(C)C`, half-maximal cytotoxicity in [1] (CC50 at 72 h) was put at 170 µM. Moreover, the IC50 with HL-60, with A549, in the data set with SW480, in the data set with RAW264.7, with SMMC-7721 and in the data set with MCF7 was > 64.4 µM each time. Moreover, in data set [3], the selectivity ratio worked out at 1.6. Further, the EC50 in data set [2] worked out at 104 µM.
`CC(=O)C=C=C1C(C)(C)C[C@H](O)C[C@@]1(C)O[C@@H]1O[C@H](CO)[C@@H](O)[C@H](O)[C@H]1O` [CITROSIDE B]: in data set [1], the CC50 at 72 h is > 259 µM. Besides, the half-maximal inhibitory concentration (IC50) in the data set on HL-60, in the data set on A549, in the data set with SW480, with RAW264.7, in the data set on SMMC-7721 and in the data set with MCF7 was > 64.4 µM throughout. Further, in data set [2], the EC50 was > 259 µM.
In the case of `C[C@H](/C=C/[C@]12O[C@@]1(C)C[C@@H](O)CC2(C)C)O[C@@H]1O[C@H](CO)[C@@H](O)[C@H](O)[C@H]1O` [PHLOMUROSIDE], the CC50 at 72 h in data set [1] is > 258 µM. In addition, the half-maximal inhibitory concentration (IC50) in the data set with HL-60, with A549, in the data set with SW480, in the data set on RAW264.7, in the data set on SMMC-7721 and with MCF7 was > 64.4 µM in each case. For the same compound, the EC50 in [2] was > 258 µM.
In the case of `C=C1CC[C@@H](O)[C@]2(C)CC[C@@](O)(C(C)C)C[C@@H]12`, the CC50 at 72 h in data set [1] is > 420 µM. In addition, the IC50 in the data set with HL-60, in the data set with A549, in the data set with SW480, with RAW264.7, in the data set with SMMC-7721 and in the data set on MCF7 was > 64.4 µM in each case. Besides, the EC50 in data set [2] was > 420 µM.
In data set [1], `C=C1CC[C@@H](O)[C@@]2(C)CC[C@H](C(C)C)[C@@H](O)[C@H]12` returned a 50% cytotoxic concentration (CC50) at 72 h of 68.1 µM. Moreover, the IC50 with HL-60 is 31.1 µM; in the data set with A549, 41.6 µM; in the data set on SW480, 37 µM; with RAW264.7, 28.1 µM; with SMMC-7721, 32.4 µM; with MCF7, 35.3 µM. In addition, in data set [3], the selectivity ratio was 2.1. In addition, the EC50 in data set [2] was found to be 31.9 µM.
Consider `CC(=O)/C=C/[C@@]1(O)C(C)=CC(=O)CC1(C)C`, for which, in [1], the CC50 at 72 h is > 450 µM. Moreover, the 50% inhibitory concentration (IC50) in the data set with HL-60, in the data set on A549, with SW480, in the data set on RAW264.7, in the data set on SMMC-7721 and in the data set on MCF7 was > 64.4 µM each time. Besides, the EC50 in [2] is > 450 µM.
`CC(C)[C@H]1CC[C@@]2(C)[C@@H]1[C@H]1O[C@@H]2CC[C@@H]1C(=O)O` [SANICULAMOID A1] yielded a CC50 at 72 h in [1] of 195 µM. For the same compound, the IC50 in the data set on HL-60, in the data set with A549, in the data set on SW480, in the data set with RAW264.7, in the data set with SMMC-7721 and with MCF7 was > 64.4 µM in each case. Also, in data set [3], the selectivity ratio is 1.2. Further, the EC50 in [2] came to 162 µM.
`Cc1cn([C@H]2C[C@H](N=[N+]=[N-])[C@@H](CO)O2)c(=O)[nH]c1=O` [ZIDOVUDINE]: in data set [1], the CC50 at 72 h was 4070 µM. Also, the selectivity ratio in data set [3] came to 214000. The EC50 in [4] came out at 4.5 nM.
As to `CC(C)(O)[C@H]1C[C@H]2[C@H](CC[C@@]2(C)O)[C@](C)(O)C[C@@H]1O` [SANICULAMOID C], the half-maximal cytotoxic concentration (CC50) at 72 h in data set [1] was > 368 µM. For the same compound, the IC50 in the data set with HL-60, in the data set with A549, in the data set with SW480, in the data set on RAW264.7, in the data set on SMMC-7721 and in the data set with MCF7 was > 64.4 µM each time. Also, in [2], the EC50 was > 368 µM.
Regarding `C=C(C)[C@@H]1CC[C@@]2(C)[C@H](O)CC[C@@](C)(O)[C@@H]2C1` [CYPERUSOL C], the half-maximal cytotoxic concentration (CC50) at 72 h in data set [1] is > 420 µM. The IC50 in the data set on HL-60, in the data set with A549, in the data set on SW480, with RAW264.7, in the data set on SMMC-7721 and in the data set with MCF7 was > 64.4 µM each time. Besides, the selectivity ratio in data set [3] was > 2.8. Also, the EC50 in data set [2] is 150 µM.
Take `CC(=O)CC[C@@H](C(C)C)[C@@H]1[C@H]2CCC(=O)[C@H]21` [SANICULAMOID D]: the CC50 at 72 h in data set [1] is > 450 µM. The IC50 with HL-60, in the data set with A549, in the data set on SW480, in the data set with RAW264.7, in the data set on SMMC-7721 and in the data set on MCF7 was > 64.4 µM in each case. The selectivity ratio in data set [3] is > 2.3. In data set [2], the EC50 is 196 µM.
